Measurements published in ChEMBL document CHEMBL1143802, “Synthesis and biological evaluation of some 6-substituted purines” (Eur J Med Chem, 2007).

How the values were obtained:
[1] = tested on: Leishmania chagasi; test: Antileishmanial activity against Leishmania chagasi MHOM/Br/74/PP75 promastigotes by MTT colorimetric method; format: functional, organism-based
Procedure, shortened: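 Log-phase promastigotes kept at 24 °C in Medium 199 plus 10% fetal bovine serum. Seeded at 3 million cells/mL and held 1 h at 24 °C before compound addition in water or DMSO (up to 1% v/v). Each concentration run in triplicate over a three-day incubation. Viability measured by MTT; IC50 is the concentration giving 50% growth inhibition.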

[2] = tested on: Leishmania amazonensis; test: Antileishmanial activity against Leishmania amazonensis MHOM/Br/75/Josefa promastigotes by MTT colorimetric method; format: functional, organism-based
Procedure, shortened: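 Log-phase promastigotes grown at 24 °C in Warren's medium (brain heart infusion with hemin and folic acid) plus 10% fetal bovine serum. Seeded at 2 million cells/mL and preincubated 1 h at 24 °C. Compounds added in water or DMSO (up to 1% v/v), each concentration in triplicate. Incubated three days, viability read by MTT, and IC50 taken as 50% growth inhibition.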

c1nc(SCCCNC2CCCCC2)c2nc[nH]c2n1
IC50 [1]: > 227 µM | IC50 [2]: > 227 µM

NCCSCCCSc1ncnc2[nH]cnc12
IC50 [1]: > 227 µM | IC50 [2]: 50 µM

O=C(O)CSc1ncnc2[nH]cnc12
IC50 [1]: > 227 µM | IC50 [2]: 39 µM

O=C1c2ccccc2C(=O)N1CCCCSc1ncnc2[nH]cnc12
IC50 [1]: > 227 µM | IC50 [2]: > 227 µM

ClCCCSc1ncnc2[nH]cnc12
IC50 [1]: > 227 µM | IC50 [2]: 50 µM

CO[C@@H]1O[C@H](CSc2ncnc3[nH]cnc23)[C@H]2OC(C)(C)O[C@@H]12
IC50 [1]: > 227 µM | IC50 [2]: > 227 µM

NCCNCCCSc1ncnc2[nH]cnc12
IC50 [1]: > 227 µM | IC50 [2]: > 227 µM

CC1(C)O[C@H]2[C@@H](O1)[C@@H](CSc1ncnc3[nH]cnc13)O[C@@H]1OC(C)(C)O[C@@H]12
IC50 [1]: > 227 µM | IC50 [2]: > 227 µM

CO[C@@H]1O[C@H](CSc2ncnc3[nH]cnc23)[C@@H](O)[C@H]1O
IC50 [1]: > 227 µM | IC50 [2]: 29 µM

CCOC(=O)CSc1ncnc2[nH]cnc12
IC50 [1]: > 227 µM | IC50 [2]: > 227 µM

CC1(C)O[C@H]2[C@H]3OC(C)(C)O[C@]3(CSc3ncnc4[nH]cnc34)OC[C@H]2O1
IC50 [1]: > 227 µM | IC50 [2]: > 227 µM

C[C@@H]1[C@H](O)[C@@H](C)/C=C/C=C/C=C/C=C/C=C/C=C/C=C/[C@H](O[C@@H]2O[C@H](C)[C@@H](O)[C@H](N)[C@@H]2O)C[C@@H]2O[C@](O)(C[C@@H](O)C[C@@H](O)[C@H](O)CC[C@@H](O)C[C@@H](O)CC(=O)O[C@H]1C)C[C@H](O)[C@H]2C(=O)O [AMPHOTERICIN B]
IC50 [1]: 1.9 µM | IC50 [2]: 0.9 µM

Sc1ncnc2nc[nH]c12 [MERCAPTOPURINE ANHYDROUS]
IC50 [1]: > 227 µM | IC50 [2]: > 227 µM
